Assay type in all cases: functional, Neuron
Assay [1] can be described thus: Neuroprotection in Sprague-Dawley rat embryonic motor cortex neurons at 5 uM by MTT method. The method in brief: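 Cultured neurons from embryonic day-19 Sprague-Dawley rat motor cortex, with compound alone and no neurotoxic agent added. Viability measured by MTT reduction, read as mitochondrial functional activity and number of cells present in culture. Neuroprotection expressed as % (NP), mean ± SEM of at least three independent experiments.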
In general terms: Formazan colour is commonly taken as a measure of viable cells.

Assay [2] can be described thus: Neuroprotection in Sprague-Dawley rat embryonic motor cortex neurons assessed as protection against 100 uM glutamate-induced excitotoxicity at 5 uM by MTT method. The method in brief: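 Primary cultures of motor cortex neurons from 19-day Sprague-Dawley rat embryos, challenged with glutamate as neurotoxic agent alongside the compound. Cell viability read by MTT reduction, taken as mitochondrial integrity and functional activity, reflecting the number of viable cells. Neuroprotection (NP) reported in %, as mean ± SEM from at least three independent experiments.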

Assay [3] can be described thus: Neuroprotection in Sprague-Dawley rat embryonic motor cortex neurons assessed as protection against 100 uM H2O2-induced neuronal death at 5 uM by MTT method. In a few lines:
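Primary neurons cultured from embryonic day-19 Sprague-Dawley rat motor cortex. Cells were exposed to compound in the presence of H2O2 as the neurotoxic insult. Viability was read as MTT reduction, which reflects mitochondrial integrity and function and indicates the number of viable cells. Protection is given as mean ± SEM of at least three independent experiments.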

Take `C#CCN(CC#C)[C@@H]1C[C@H](OC(C)=O)c2ccccc21`: the Activity was 0% in assay [1], -1.5% in assay [2] and 18.2% in assay [3].
In the case of `C#CCN(CC#C)[C@@H]1C[C@@H](O)c2ccccc21`, the Activity in assay [1] was -1%; in assay [2], -0.5%; in assay [3], 19.6%.
For `C#CCN(CC#C)[C@@H]1C[C@@H](OC(=O)c2ccccc2)c2ccccc21` the same measures were 6.9%, -1.3% and -5.8%.
For `C#CCN[C@@H]1C[C@H](O)c2ccccc21` the same measures were 0%, 0% and 46.2%.
On the same counts, the results for `C#CCN[C@@H]1C[C@@H](O)c2ccccc21` are 23.4%, 15.2% and 14.5%.
As to `C#CCN(CC#C)[C@@H]1C[C@H](O)c2ccccc21`, the Activity in assay [1] is reported as -5%; in assay [2], 0%; in assay [3] it was 17.8%.
On the same counts, the results for `C#CCN(CC#C)[C@@H]1C[C@@H](OC(C)=O)c2ccccc21` are 0%, -0.5% and 12.3%.
On the same counts, the results for `C#CCN(CC#C)[C@@H]1C[C@H](OC(=O)c2ccccc2)c2ccccc21` are -5.1%, 1.6% and 16.4%.

Values taken from ChEMBL document CHEMBL2331551, “TOPS-MODE model of multiplexing neuroprotective effects of drugs and experimental-theoretic study of new 1,3-rasagiline derivatives potentially useful in neurodegenerative diseases” (2013).
